ChEMBL document CHEMBL1671641, “1,5-benzodiazepines, a novel class of hepatitis C virus polymerase nonnucleoside inhibitors” (Antimicrob Agents Chemother, 2008)

Key:
[1] = system: Hepatitis C virus; assay: Antiviral activity against Hepatitis C virus 1b infected in human HuH7 cells assessed as inhibition of viral replication after 3 days by luciferase reporter assay; format: functional, organism-based, Hepacivirus hominis, genotype 1b, Huh-7
How it was run: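 HCV 1b subgenomic luciferase reporter replicon (clone ET) cells, 2,500 per well, were exposed to a nine-point 1/4 dilution series for 3 days. Replication was read as luciferase activity. Values are means ± SD from 2 to 23 independent experiments run in quadruplicate.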

[2] = system: MT4; assay: (§1) Cytotoxicity against LTR-Luc transfected human MT4 cells […] after 3 days by ATPLite assay; format: cell-based; settings: mt4, 72 h, 72 h
[3] = Cytotoxicity against CMV-Luc transfected human HuH7 cells after 5 days; format: cell-based, Huh-7; settings: for CC50: huh-7, 120 h, 120 h
[4] = system: Hepatitis C virus; assay: Inhibition of Hepatitis C virus 1b J4 recombinant NS5B Cdelta 21 RNA dependent RNA polymerase overexpressed in Escherichia coli BL21 (DE3) by RdRp primer-dependent transcription assay; design: species or system Hepatitis C virus subtype 1b
[5] = system: Hepatitis C virus; assay: Inhibition of Hepatitis C virus 1b J4 recombinant NS5B Cdelta 21 RNA dependent RNA polymerase overexpressed in Escherichia coli BL21 (DE3) assessed as [alpha-33P]UTP incorporation by RdRp primer-independent transcription assay; design: species or system Hepatitis C virus subtype 1b
How it was run: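 De novo (primer-independent) RdRp assay: 190 nM NS5BΔ21 (1b J4) with 86 nM HCV 3′ UTR template RNA, 0.5 mM each ATP/GTP/CTP, 10 μM UTP plus [α-³³P]UTP, in 20 mM Tris-HCl pH 7.5, 1 mM DTT, 5 mM MgCl₂, 20 mM NaCl. Incubated 2 h at room temperature, stopped with EDTA/tRNA, TCA-precipitated on filters, and scintillation-counted. Quadruplicate.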

[6] = system: Hepatitis C virus; assay: Ratio of EC50 for Hepatitis C virus 796 infected in HuH7 cells to EC50 for Hepatitis C virus 796 harboring NNI P495L mutant site in NS5B infected in HuH7 cells; format: functional, Hepacivirus hominis, Huh-7
How it was run: (§2)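 NS5B NNI-site mutations were introduced into the genotype 1b ET subgenomic luciferase replicon by site-directed mutagenesis. RNA was made by in vitro transcription and tested in a transient-replication assay.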

[7] = system: Hepatitis C virus; assay: Ratio of EC50 for Hepatitis C virus 796 infected in HuH7 cells to EC50 for Hepatitis C virus 796 harboring NNI M423T mutant site in NS5B infected in HuH7 cells; format: functional, Hepacivirus hominis, Huh-7; how it was run: as §2
[8] = system: Hepatitis C virus; assay: Ratio of EC50 for Hepatitis C virus 796 infected in HuH7 cells to EC50 for Hepatitis C virus 796 harboring NNI M414Q mutant site in NS5B infected in HuH7 cells; format: functional, Hepacivirus hominis, Huh-7; how it was run: as §2
[9] = system: Hepatitis C virus; assay: Ratio of EC50 for Hepatitis C virus 796 infected in HuH7 cells to EC50 for Hepatitis C virus 796 harboring NNI Y448A mutant site in NS5B infected in HuH7 cells; format: functional, Hepacivirus hominis, Huh-7; how it was run: as §2
[10] = system: Hepatitis C virus; assay: Ratio of EC50 for Hepatitis C virus 796 infected in HuH7 cells to EC50 for Hepatitis C virus 796 harboring NNI H95R mutant site in NS5B infected in HuH7 cells; format: functional, Hepacivirus hominis, Huh-7; how it was run: as §2
[11] = system: Hepatitis C virus; assay: Ratio of EC50 for Hepatitis C virus 796 infected in HuH7 cells to EC50 for Hepatitis C virus 796 harboring NNI C316Y mutant site in NS5B infected in HuH7 cells; format: functional, Hepacivirus hominis, Huh-7; how it was run: as §2
[12] = as §1; format: cell-based

## CC(=O)N1c2ccccc2NC2=C(C(=O)CC(C)(C)C2)C1c1ccc(OCc2ccccc2)cc1 (single isomer, unassigned; 3a)
[1]; huh-7
  EC50: 15.3 µM
[2]
  CC50: 22.2 µM
[3]
  CC50: 19.2 µM
[4]
  IC50: 1 µM
[5]
  IC50: 0.54 µM

## CC(C)C[C@@]1(C(=O)O)C[C@H](C#N)[C@H](c2nccs2)N1C(=O)c1ccc(C(C)(C)C)cc1 [ACYL PYRROLIDINE]
[6]
  fold change (FC): 10
[7]
  fold change (FC): 10
[8]
  fold change (FC): 10
[9]
  fold change (FC): 10
[10]
  fold change (FC): 10
[11]
  fold change (FC): 10

## CC(=O)N1c2ccccc2NC2=C(C(=O)CC(C)(C)C2)C1c1ccc(OCc2ccccc2)cc1Cl (single isomer, unassigned; 5a)
[1]; huh-7
  EC50: 9.3 µM
[2]
  CC50: 19.5 µM
[3]
  CC50: 49 µM
[4]
  IC50: 0.33 µM

## CC(=O)N1c2ccccc2NC2=C(C(=O)CC(C)(C)C2)C1c1ccc(OCc2ccccc2)cc1 (single isomer, unassigned; 3b)
[1]; huh-7
  EC50: 2 µM
[2]
  CC50: 18.3 µM
[3]
  CC50: 19.7 µM
[4]
  IC50: 86.7 µM
[5]
  IC50: 79.1 µM

## c1ccc2[nH]ccc2c1 [INDOLE]
[6]
  fold change (FC): 10
[7]
  fold change (FC): 10
[8]
  fold change (FC): 10
[9]
  fold change (FC): 10
[10]
  fold change (FC): 10
[11]
  fold change (FC): 10

## CC(C)N(c1cc(-c2ccccc2)sc1C(=O)O)C(=O)[C@H]1CC[C@H](C)CC1
[6]
  fold change (FC): 10
[7]
  fold change (FC): 10
[8]
  fold change (FC): 10
[9]
  fold change (FC): 10
[10]
  fold change (FC): 10
[11]
  fold change (FC): 10

## CC(=O)N1c2cccc(O)c2NC2=C(C(=O)CC(C)(C)C2)C1c1ccc(OCc2ccccc2)cc1Cl (stereo in doubt; 7)
[1]; Hepatitis C virus, genotype 1b, Huh-7, 72 h
  EC50: 1.43 µM
[12]
  CC50 at 72 h: 17.8 µM
[3]; CMV-Luc transfected HuH7 cells
  CC50 at 120 h: 13.4 µM
